Laboratory results reported in ChEMBL document CHEMBL5705890, “Antitumor activity of an allosteric inhibitor of centromere-associated protein-E” (Proc Natl Acad Sci U S A, 2010).

Tests used:
NCI-H2170 = assay: Anticancer activity against human NCI-H2170 cells assessed as cell growth inhibition measured after 72 hrs by DAPI staining based analysis; type: functional
MC-IXC = assay: Anticancer activity against human MC-IXC cells assessed as cell growth inhibition measured after 72 hrs by DAPI staining based analysis; type: functional
UACC-257 = assay: Anticancer activity against human UACC-257 cells assessed as cell doubling measured for 72 hrs by DAPI staining based analysis; type: functional
Hep 3B2 = assay: Anticancer activity against human Hep3B cells assessed as cell growth inhibition measured after 72 hrs by DAPI staining based analysis; type: functional
A-431 = assay: Anticancer activity against human A-431 cells assessed as cell doubling measured for 72 hrs by DAPI staining based analysis; type: functional
K562 = assay: Anticancer activity against human K562 cells assessed as cell doubling measured for 72 hrs by DAPI staining based analysis; type: functional
[1] = Anticancer activity against human SKO-007 cells assessed as cell growth inhibition measured after 72 hrs by DAPI staining based analysis; type: functional
MCF7 = assay: Antitumor activity against human MCF7 cells in xenograft model assessed as tumor growth delay at 62.5 mg/kg relative to control; type: functional
SF-268 = assay: Anticancer activity against human SF-268 cells assessed as cell growth inhibition measured after 72 hrs by DAPI staining based analysis; type: functional
[2] = molecular target: Centromere-associated protein E (Homo sapiens, UniProt Q02224); assay: Inhibition of microtubule-stimulated ATPase activity of C-terminal 6-his-tagged CENP-E (2 to 340 residues)(unknown origin) expressed in Escherichia coli BL21(DE3) in presence of ATP
In short: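 Steady-state ATPase of CENP-E motor domain, residues 2–340 with C-terminal 6-His tag, expressed in E. coli BL21(DE3). Run at 1 nM enzyme, 500 μM ATP and 5 μM paclitaxel-stabilized microtubules in PEM25 (25 mM PIPES-K pH 6.8, 2 mM MgCl2, 1 mM EGTA) plus 10 μM paclitaxel. IC50 taken from concentration-response curves.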

[3] = Anticancer activity against human COLO-704 cells assessed as cell doubling measured for 72 hrs by DAPI staining based analysis; type: functional
D283 Med = assay: Anticancer activity against human D283 Med cells assessed as cell doubling measured for 72 hrs by DAPI staining based analysis; type: functional
SW480 = assay: Anticancer activity against human SW480 cells assessed as cell doubling measured for 72 hrs by DAPI staining based analysis; type: functional
MOLT-16 = assay: Anticancer activity against human MOLT-16 cells assessed as cell growth inhibition measured after 72 hrs by DAPI staining based analysis; type: functional
SW1990 = assay: Anticancer activity against human SW1990 cells assessed as cell doubling measured for 72 hrs by DAPI staining based analysis; type: functional
EFM-19 = assay: Anticancer activity against human EFM-19 cells assessed as cell growth inhibition measured after 72 hrs by DAPI staining based analysis; type: functional
In short: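 Cells seeded, DAPI-stained DNA content of fixed cells read by imaging 24 h after seeding (T0), and again after a further 72 h exposure to a range of drug concentrations (T72). T72 values were normalized to T0. Curve fits gave the concentration producing 50% growth inhibition relative to T0 and Ymax (GI50).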

LNCaP = assay: Anticancer activity against human LNCaP cells assessed as cell doubling measured for 72 hrs by DAPI staining based analysis; type: functional
LOX IMVI = assay: Anticancer activity against human LOX IMVI cells assessed as cell doubling measured for 72 hrs by DAPI staining based analysis; type: functional
RPMI-8226 = assay: Anticancer activity against human RPMI-8226 cells assessed as cell doubling measured for 72 hrs by DAPI staining based analysis; type: functional
SNU-387 = assay: Anticancer activity against human SNU-387 cells assessed as cell growth inhibition measured after 72 hrs by DAPI staining based analysis; type: functional
NCI-H716 = assay: Anticancer activity against human NCI-H716 cells assessed as cell growth inhibition measured after 72 hrs by DAPI staining based analysis; type: functional
C3A = assay: Anticancer activity against human C3A cells assessed as cell doubling measured for 72 hrs by DAPI staining based analysis; type: functional
A673 = assay: Anticancer activity against human A673 cells assessed as cell growth inhibition measured after 72 hrs by DAPI staining based analysis; type: functional
In short: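 Cells were seeded and, after 24 h, DNA content was read as T0. Cells were then exposed to varying drug concentrations for a further 72 h (T72). Fixed cells were DAPI-stained and DNA content measured by automated imaging. T72 values were normalized to T0. GI50 is the concentration giving 50% growth inhibition between T0 and Ymax, obtained by curve fitting.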

HT-29 = assay: Anticancer activity against human HT-29 cells assessed as cell doubling measured for 72 hrs by DAPI staining based analysis; type: functional
M14 = assay: Anticancer activity against human M14 cells assessed as cell doubling measured for 72 hrs by DAPI staining based analysis; type: functional
SNU-475 = assay: Anticancer activity against human SNU-475 cells assessed as cell growth inhibition measured after 72 hrs by DAPI staining based analysis; type: functional
SH-4 = assay: Anticancer activity against human SH-4 cells assessed as cell doubling measured for 72 hrs by DAPI staining based analysis; type: functional
COLO 205 = assay: Anticancer activity against human COLO 205 cells assessed as cell growth inhibition measured after 72 hrs by DAPI staining based analysis; type: functional
In short: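 Cells were seeded, and DNA content at 24 h after seeding (T0) was read by imaging of fixed, DAPI-stained cells. Cells were then exposed to a range of drug concentrations for a further 72 h (T72) and DNA content was read again. T72 values were normalized to T0, and GI50 was taken from curve fits as the concentration giving 50% growth inhibition relative to T0 and Ymax.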

Malme-3M = assay: Anticancer activity against human Malme-3M cells assessed as cell growth inhibition measured after 72 hrs by DAPI staining based analysis; type: functional
HEC-1B cell line = assay: Anticancer activity against human HEC-1B cells assessed as cell doubling measured for 72 hrs by DAPI staining based analysis; type: functional
SNU1 = assay: Anticancer activity against human SNU1 cells assessed as cell doubling measured for 72 hrs by DAPI staining based analysis; type: functional
HCT-15 = assay: Anticancer activity against human HCT-15 cells assessed as cell growth inhibition measured after 72 hrs by DAPI staining based analysis; type: functional
NCI-H526 = assay: Anticancer activity against human NCI-H526 cells assessed as cell growth inhibition measured after 72 hrs by DAPI staining based analysis; type: functional
A549 = assay: Antitumor activity against human A549 cells in xenograft model assessed as difference between median time to endpoint time of treated versus control group at 125 mg/kg; type: functional
SN12C = assay: Anticancer activity against human SN12C cells assessed as cell growth inhibition measured after 72 hrs by DAPI staining based analysis; type: functional
COLO 320DM = assay: Anticancer activity against human COLO 320DM cells assessed as cell doubling measured for 72 hrs by DAPI staining based analysis; type: functional
MDA-MB-435 = assay: Anticancer activity against human MDA-MB-435 cells assessed as cell growth inhibition measured after 72 hrs by DAPI staining based analysis; type: functional

Centromere-associated protein E, sequence (Q02224 whole entry, the tested form may be a part): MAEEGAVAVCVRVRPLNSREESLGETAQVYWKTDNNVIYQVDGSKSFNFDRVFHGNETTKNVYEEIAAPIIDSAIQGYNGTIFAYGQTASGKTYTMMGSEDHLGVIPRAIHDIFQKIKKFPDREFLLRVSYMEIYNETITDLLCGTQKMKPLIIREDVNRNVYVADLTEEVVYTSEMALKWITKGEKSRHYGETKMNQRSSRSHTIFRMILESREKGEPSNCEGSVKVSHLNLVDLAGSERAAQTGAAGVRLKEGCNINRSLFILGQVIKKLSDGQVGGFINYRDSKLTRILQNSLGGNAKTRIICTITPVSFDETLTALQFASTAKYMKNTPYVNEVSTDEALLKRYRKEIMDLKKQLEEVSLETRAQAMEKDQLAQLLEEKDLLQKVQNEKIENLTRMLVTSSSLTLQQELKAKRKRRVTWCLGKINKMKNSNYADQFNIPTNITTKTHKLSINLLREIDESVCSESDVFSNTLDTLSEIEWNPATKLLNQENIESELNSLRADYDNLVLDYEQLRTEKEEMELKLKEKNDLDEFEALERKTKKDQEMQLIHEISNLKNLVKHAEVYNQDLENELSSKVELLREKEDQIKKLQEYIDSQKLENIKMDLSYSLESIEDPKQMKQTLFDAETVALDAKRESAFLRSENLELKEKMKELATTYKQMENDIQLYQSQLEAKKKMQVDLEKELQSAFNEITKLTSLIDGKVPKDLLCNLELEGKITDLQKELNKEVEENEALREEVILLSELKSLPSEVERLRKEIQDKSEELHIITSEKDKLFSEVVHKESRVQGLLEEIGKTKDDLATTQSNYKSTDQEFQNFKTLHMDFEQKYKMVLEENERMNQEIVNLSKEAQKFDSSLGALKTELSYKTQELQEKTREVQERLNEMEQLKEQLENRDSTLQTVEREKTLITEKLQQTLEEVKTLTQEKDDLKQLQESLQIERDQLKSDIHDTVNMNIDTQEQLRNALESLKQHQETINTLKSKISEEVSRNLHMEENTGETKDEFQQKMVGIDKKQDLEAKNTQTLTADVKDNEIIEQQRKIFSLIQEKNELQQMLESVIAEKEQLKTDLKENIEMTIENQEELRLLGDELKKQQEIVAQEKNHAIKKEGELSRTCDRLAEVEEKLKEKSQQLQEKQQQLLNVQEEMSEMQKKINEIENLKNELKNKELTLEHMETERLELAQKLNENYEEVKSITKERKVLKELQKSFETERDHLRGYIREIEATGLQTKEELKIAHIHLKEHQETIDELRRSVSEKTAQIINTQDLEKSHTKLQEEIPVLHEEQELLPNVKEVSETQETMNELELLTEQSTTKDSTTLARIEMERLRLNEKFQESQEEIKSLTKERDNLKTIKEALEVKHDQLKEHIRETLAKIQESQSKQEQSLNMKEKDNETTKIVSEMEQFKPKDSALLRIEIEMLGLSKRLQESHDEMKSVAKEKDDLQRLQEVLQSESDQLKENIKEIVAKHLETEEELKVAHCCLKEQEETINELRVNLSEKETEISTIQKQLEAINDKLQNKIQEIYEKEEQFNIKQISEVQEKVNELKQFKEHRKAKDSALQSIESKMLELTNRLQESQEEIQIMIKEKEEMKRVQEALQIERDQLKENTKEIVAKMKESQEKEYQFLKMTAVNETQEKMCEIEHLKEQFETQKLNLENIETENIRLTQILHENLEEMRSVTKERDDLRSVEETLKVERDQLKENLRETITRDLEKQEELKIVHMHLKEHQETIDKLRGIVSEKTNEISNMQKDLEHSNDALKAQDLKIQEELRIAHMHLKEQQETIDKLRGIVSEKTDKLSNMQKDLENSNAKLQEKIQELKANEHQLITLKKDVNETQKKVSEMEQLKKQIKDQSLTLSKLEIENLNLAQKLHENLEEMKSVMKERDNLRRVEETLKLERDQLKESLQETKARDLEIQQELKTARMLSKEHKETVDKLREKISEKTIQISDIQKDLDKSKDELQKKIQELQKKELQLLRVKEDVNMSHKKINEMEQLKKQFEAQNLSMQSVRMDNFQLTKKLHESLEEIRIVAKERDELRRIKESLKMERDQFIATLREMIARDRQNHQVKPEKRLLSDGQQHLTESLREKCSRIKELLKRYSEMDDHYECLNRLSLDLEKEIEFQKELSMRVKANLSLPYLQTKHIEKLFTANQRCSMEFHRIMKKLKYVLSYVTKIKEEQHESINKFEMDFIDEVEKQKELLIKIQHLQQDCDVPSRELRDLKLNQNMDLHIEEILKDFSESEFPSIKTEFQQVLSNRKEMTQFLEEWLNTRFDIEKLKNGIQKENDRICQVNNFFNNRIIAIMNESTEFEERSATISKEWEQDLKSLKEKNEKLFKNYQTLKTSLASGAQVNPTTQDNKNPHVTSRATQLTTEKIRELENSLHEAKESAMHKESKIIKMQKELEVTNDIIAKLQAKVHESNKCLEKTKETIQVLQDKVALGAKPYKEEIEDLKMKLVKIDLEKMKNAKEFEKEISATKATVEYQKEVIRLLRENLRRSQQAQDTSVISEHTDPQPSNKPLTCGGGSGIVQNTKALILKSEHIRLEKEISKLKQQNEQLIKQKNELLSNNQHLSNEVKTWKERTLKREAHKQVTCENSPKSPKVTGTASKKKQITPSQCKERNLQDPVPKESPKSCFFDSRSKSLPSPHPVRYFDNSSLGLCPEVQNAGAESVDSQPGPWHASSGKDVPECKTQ

GI50 (NCI-H2170): 25 nM | IC50 [2]: 2.3 nM | GI50 (MOLT-16): 47 nM | GI50 (SNU-387): 32 nM | GI50 (NCI-H716): 174 nM | GI50 (SNU-475): 26 nM | GI50 (COLO 205): 25 nM | GI50 (HCT-15): 151 nM | GI50 (NCI-H526): 88 nM | GI50 (MDA-MB-435): 30 nM
SMILES: CC(C)Oc1ccc(C(=O)N[C@H](CNC(=O)CN(C)C)Cc2ccc(-c3cn4cccc([C@H](C)O)c4n3)cc2)cc1Cl [GSK-923295A]
GI50 (MC-IXC): 27 nM | Activity (UACC-257): 1.79 | GI50 (Hep 3B2): 164 nM | Activity (A-431): 2.95 | Activity (K562): 3.52 | GI50 [1]: 60 nM | Activity (MCF7): 20% | GI50 (SF-268): 26 nM | Activity [3]: 2.48 | Activity (D283 Med): 1.27 | Activity (SW480): 2.21 | Activity (SW1990): 1.88 | GI50 (EFM-19): 28 nM | Activity (LNCaP): 1.4 | Activity (LOX IMVI): 2.32 | Activity (RPMI-8226): 1.96 | Activity (C3A): 2.23 | GI50 (A673): 23 nM | Activity (HT-29): 4.33 | Activity (M14): 2.27 | Activity (SH-4): 3.12 | GI50 (Malme-3M): 51 nM | Activity (HEC-1B cell line): 2.04 | Activity (SNU1): 2.64 | Time (A549): 25.3 days | GI50 (SN12C): 29 nM | Activity (COLO 320DM): 3.85
